Env fusion inh = inhibitors of HIV-1 Env-driven cell-cell fusion, primary screen, HeLa-JRFL effector, CEM21 target cells, luciferase; actives 1.1% (n = 360,000); inhibition, % at 12.3 µM;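 active = mean replicate inhibition score of at least 50 and every replicate individually at or above 50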
Glyco luc inh = increase of ERlucT glycosylation luciferase signal, primary screen, N-linked glycosylation inhibitor project, D54 ERlucT cells, luminescence, set 2; D54 ERlucT glycosylation luciferase reporter, 24 h; percent of 100 nM tunicamycin response; reporter increase, % at 12.5 µM; actives 0.23% (n = 360,000);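 active = mean luciferase reporter signal, scaled so untreated is 0 and the glycosylation-blocking control 100, at or above a set limit in every replicate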;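 also: luciferase carries N-glycosylation sites so blocking glycosylation raises the light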
EWS-Fli inh = EWS/Fli-driven NR0B1 reporter inhibitors, primary screen, A673 cells, NR0B1 luciferase, luminescence, MLPCN library; actives 0.67% (n = 350,000); inhibition, % at 12.6 µM; viability-normalised; AID 651661, 2012;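 active = mean inhibition of at least 50% after viability correction, with every replicate also passing that limit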;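 also: firefly luciferase signal divided by Alamar Blue viability fluorescence both relative to DMSO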
PAX8 inh HTS = inhibitors of PAX8-driven TPO luciferase reporter, primary screen, RMG-I cells, single concentration; SteadyGlo, 24 h; inhibition, % at 12.6 µM; actives 1.2% (n = 360,000); AID 652154, 2013;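 active = mean replicate inhibition at least 60% with every replicate also reaching 60%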;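 also: luciferase light reporting Pax8 driven TPO promoter activity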
AF4-AF9 inh = inhibitors of AF4 peptide binding to AF9, primary screen, biochemical, AlphaScreen, biotin-AF4 peptide, FLAG-AF9, single point | AID 651704, 2012 | actives 0.47% (n = 350,000) | inhibition, % at 10 µM | Protein AF-9 (Homo sapiens), P42568;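 active = every replicate reaching a set inhibition limit, whatever the replicate mean, cut at about 25% in these data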
Target sequence (P42568 whole entry, looked up): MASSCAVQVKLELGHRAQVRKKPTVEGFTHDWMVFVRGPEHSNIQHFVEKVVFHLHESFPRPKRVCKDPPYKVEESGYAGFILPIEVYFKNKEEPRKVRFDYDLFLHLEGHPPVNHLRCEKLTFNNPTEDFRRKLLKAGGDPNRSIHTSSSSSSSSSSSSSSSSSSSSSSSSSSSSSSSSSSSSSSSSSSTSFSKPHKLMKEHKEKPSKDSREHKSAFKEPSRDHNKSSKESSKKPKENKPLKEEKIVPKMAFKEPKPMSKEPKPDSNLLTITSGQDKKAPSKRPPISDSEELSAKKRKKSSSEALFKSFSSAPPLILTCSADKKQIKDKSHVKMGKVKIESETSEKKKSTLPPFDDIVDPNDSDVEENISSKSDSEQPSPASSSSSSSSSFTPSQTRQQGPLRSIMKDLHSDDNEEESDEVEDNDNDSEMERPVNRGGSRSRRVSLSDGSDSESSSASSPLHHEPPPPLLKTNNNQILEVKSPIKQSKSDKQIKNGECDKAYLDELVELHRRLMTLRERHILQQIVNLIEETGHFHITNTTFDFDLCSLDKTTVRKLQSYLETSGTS
FN deposit inh = inhibitors of fibronectin matrix deposition, primary screen, AH1F cells, Alexa488-fibronectin fluorescence, plate reader. inhibition, % at 12.6 µM. AH1F fibroblasts, overnight. actives 0.086% (n = 350,000);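 active = mean inhibition across replicates of 30% or more, regardless of how many single replicates reach that level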
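Assay system: AH1F fibroblasts assembling fluorescent fibronectin matrix; Amount: 10000 AH1F cells per well; Buffer or medium: DMEM, 2% serum; Probe or stimulus: Alexa488-fibronectin, 24 nM final in well; Doses: single compound dose, delivered by pin transfer; Incubation: 1 h adhesion, overnight exposure; Measured by: fluorescence 485/525 nm; Read-out: fibronectin deposition inhibition.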
Large screens that a line does not name were inactive; ! = a repeat was not active; [ ] = dose if it differs, or a comment. Sampled rows, rich in hits. Any-hit rate of the full collection: about 2.5%.

CCc1ccc(OCC(=O)O/N=C(\N)c2ccccn2)cc1	none
COc1ccc(NC(=O)Nc2ccc3c(c2)C(=O)N([C@H](C)CO)C[C@@H](C)[C@H](CN(C)S(=O)(=O)c2ccc(OC)cc2)O3)cc1	none (no result: Glyco luc inh, FN deposit inh)
CCCC(=O)Nc1ccc2c(c1)OC[C@@H](C)N(C(=O)CC)C[C@H](C)[C@H](OC)CN(C)C2=O	none (no result: Glyco luc inh)
COCC(=O)N(C)C[C@@H]1Oc2ncc(C#Cc3ccccc3)cc2C(=O)N([C@H](C)CO)C[C@@H]1C	none (no result: Glyco luc inh, PAX8 inh HTS)
C=C1C(=O)OC2CC1C(O)CC(C)=CCCC(C)=CC(O)CC2C (stereo not given)	PAX8 inh HTS 101 (no result: FN deposit inh)
CC(=O)n1cc(N(C(=O)CCl)c2ccccc2)c2ccccc21	PAX8 inh HTS 109
CCN1CCN(Cc2ccc(NC(=O)c3cc(NC(=O)C(=O)c4c[nH]c5ccccc45)cc(OC)c3)cc2C(F)(F)F)CC1	EWS-Fli inh 54, PAX8 inh HTS 95
CC(OC(=O)c1ccc(Cl)cc1)C(=O)NCc1ccc2c(c1)OCO2 (stereo not given)	none
O=C(NCc1cccs1)C(Cc1ccccc1)NS(=O)(=O)c1cccs1 (stereo not given)	Env fusion inh 55 (no result: EWS-Fli inh, PAX8 inh HTS, AF4-AF9 inh)
O=S(=O)([N-]c1nc2ccccc2nc1-n1cc[n+](Cc2ccccc2)c1)c1ccccc1	Glyco luc inh 40.1
C/C=C/c1ccc([C@H]2[C@@H](CO)N(C(=O)CC)C23CN(C(=O)c2ccccc2)C3)cc1	none (no result: Env fusion inh, Glyco luc inh, FN deposit inh)
CC=Cc1ccc2n(c1=O)C[C@H]1[C@H](CO)[C@@H](C(=O)NCC3CC3)N(C(C)=O)[C@@H]21 (mixture of isomers)	none (no result: Env fusion inh, Glyco luc inh, PAX8 inh HTS, FN deposit inh)
Cc1cc(N2CCN(C)CC2)nc2ccc(NC(=S)NCc3cccs3)cc12	none (no result: AF4-AF9 inh)
Cc1ccc(OCC(=O)c2cc(C)n(CC(F)(F)F)c2C)c([N+](=O)[O-])n1	none
C[C@H](CO)N1C[C@H](C)[C@@H](CN(C)Cc2ccc(Cl)c(Cl)c2)Oc2ccc(NC(=O)CCCN(C)C)cc2CC1=O	none (no result: Glyco luc inh, FN deposit inh)
COc1ccc2c(c1)c[n+](C)c1c3cc(OC)c(OC)cc3ccc21	none (no result: Glyco luc inh)
Cc1ccc(OCCCC(=O)NCc2ccco2)cc1	none (no result: EWS-Fli inh, PAX8 inh HTS, AF4-AF9 inh)
CCN(CC)S(=O)(=O)c1cccc(NC(=O)c2ccc(-n3nc(C)cc3C)cc2)c1	Env fusion inh 66.8 (no result: EWS-Fli inh, AF4-AF9 inh)
COc1ccc(CN(C)C[C@H]2OCCCC[C@@H](C)Oc3ccc(NS(=O)(=O)c4ccc(OC)cc4)cc3C(=O)N([C@@H](C)CO)C[C@H]2C)cc1	none (no result: Glyco luc inh, AF4-AF9 inh)
C[C@@H]1CN([C@@H](C)CO)C(=O)c2cc(NC(=O)CCCCCC(=O)Nc3ccccc3N)ccc2O[C@@H]1CN(C)C(=O)Nc1ccc(F)cc1	none (no result: Env fusion inh, Glyco luc inh, FN deposit inh)
Cn1cc(CN2CCC(C(=O)NC(c3ccc(-c4ccccc4)cc3)c3cnccn3)CC2)c2ccccc21 (stereo not given)	AF4-AF9 inh 26.4
COc1cc(C2CC(=O)Oc3c(C(CCN4CCCC(C)C4)c4ccc(N(C)C)cc4)c(OC)cc(OC)c32)cc(OC)c1OC (stereo not given)	AF4-AF9 inh 39.1
C[C@@H]1CN([C@H](C)CO)C(=O)Cc2cc(NC(=O)Nc3ccc(F)cc3)ccc2O[C@H]1CN(C)Cc1ccc(Cl)c(Cl)c1	PAX8 inh HTS 109 (no result: Glyco luc inh)
O=[N+]([O-])c1cnc(Sc2ccncn2)c([N+](=O)[O-])c1	none
Cc1[nH]n(-c2ccccc2)c(=O)c1N=Nc1ccc(C(=O)O)cc1	none
C[C@H](CO)N1C[C@H](C)[C@H](CN(C)S(=O)(=O)c2cccc(C#N)c2)OCc2ccccc2-c2c(n(C)c3ccccc23)C1=O	Env fusion inh 57[16.7 µM] (no result: Glyco luc inh)
Cc1[nH]c2ccccc2c1C(=O)C(C)OC(=O)c1ccc([N+](=O)[O-])o1 (stereo not given)	PAX8 inh HTS 61.7
CCOc1cccc(N(C(=O)Cc2cccs2)C(C(=O)NC2CCCCC2)c2cccn2C)c1 (stereo not given)	Env fusion inh 89 (no result: EWS-Fli inh, PAX8 inh HTS, AF4-AF9 inh)
C[C@@H]1CN([C@H](C)CO)C(=O)c2cc(NC(=O)Nc3ccc4c(c3)OCO4)ccc2O[C@@H](C)CCCCO[C@H]1CN(C)Cc1ccc(C(F)(F)F)cc1	EWS-Fli inh 66, PAX8 inh HTS 85 (no result: Glyco luc inh, FN deposit inh)
O=C1c2ccccc2C(=O)c2c(NCCCN(CCO)CCO)cccc21	Glyco luc inh 116, AF4-AF9 inh inconclusive (no result: FN deposit inh)
COC(=O)C[C@@H]1C[C@H]2c3cc(NC(=O)CC4CC4)ccc3O[C@H]2[C@H](CO)O1	none (no result: Glyco luc inh)
CN1CCc2c(sc(NC(=O)c3ccc([N+](=O)[O-])o3)c2C(N)=O)C1	Env fusion inh 71.7, EWS-Fli inh 67.0, PAX8 inh HTS 95.3
O=[N+]([O-])c1nn(-c2ccc3c(c2)OCCO3)n(O)c1=Nc1ccccc1	EWS-Fli inh 74
C[C@@H]1CN([C@@H](C)CO)S(=O)(=O)c2ccc(C#CCN(C)C)cc2O[C@H]1CN(C)C(=O)C1CCCCC1	none (no result: Glyco luc inh)
Cc1cc(OC(=O)c2ccc(Cl)cc2Cl)c([N+](=O)[O-])c(=O)[nH]1	AF4-AF9 inh 36.9
COCC(=O)N(C)C[C@@H]1Oc2cc(C#C[C@H](C)O)ccc2S(=O)(=O)N([C@@H](C)CO)C[C@H]1C	none (no result: Glyco luc inh, PAX8 inh HTS)
CCCOc1ccc2ccccc2c1/C=N/n1c(C)nnc1-n1nc(C)cc1C	Glyco luc inh 27 (no result: Env fusion inh, EWS-Fli inh, PAX8 inh HTS, AF4-AF9 inh, FN deposit inh)
Cc1cc(C)n(-c2nnc(C)n2/N=C/c2ccco2)n1	none (no result: EWS-Fli inh, AF4-AF9 inh, FN deposit inh)
Cc1cc(NS(=O)(=O)c2ccc(NC(=O)COc3c(C)cc(Br)cc3C)cc2)no1	Glyco luc inh 33
CC(=O)c1sc(NC(=O)CCNC(=O)c2ccco2)nc1-c1ccccc1	Env fusion inh 62 (no result: EWS-Fli inh, FN deposit inh)
CCN1CCN(Cc2ccc(NC(=O)c3cccc(-c4ccc5nc(NC(=O)C6CC6)sc5n4)c3)cc2C(F)(F)F)CC1	PAX8 inh HTS 80 (no result: Glyco luc inh)
CC(=O)NC[C@H]1[C@@H](c2ccc(C3=CCCCC3)cc2)[C@@H](CO)N1C(=O)C1CCC1	none (no result: Env fusion inh, Glyco luc inh, EWS-Fli inh, PAX8 inh HTS)
CC(C)CC#Cc1ccc2c(c1)O[C@@H](CN(C)S(=O)(=O)c1cccc(F)c1)[C@@H](C)CN([C@H](C)CO)S2(=O)=O	Env fusion inh 68[16.7 µM] (no result: Glyco luc inh, PAX8 inh HTS, FN deposit inh)
C[C@@H]1CN([C@H](C)CO)C(=O)c2c(c3ccccc3n2C)-c2ccccc2CO[C@@H]1CN(C)S(=O)(=O)c1cccc(F)c1	Env fusion inh 95[16.7 µM] (no result: Glyco luc inh)
CN1CCN(c2nc(-c3cccs3)nc3ccccc23)CC1	none

Bioassay records (PubChem BioAssay)
